# A selection: hits, their analogues and other compounds. The true share with any hit is near 2%.
# STAT1 blocker = STAT1 signaling inhibition | NIH 3T3 STAT1-luciferase reporter, IFN-gamma, luminescence | actives 0.35% (n = 200,000) | inhibition, % at 5.5 µM | AID 920;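 active = inhibition above a set limit, the mean inhibition across all tested compounds plus 3 SD, cut at about 34% in these data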;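 note: 0% = IFN-gamma with DMSO and 100% = IFN-gamma with 300 µM nifuroxazide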
# HSP90 refold inh = inhibitors of HSP90 luciferase refolding in rabbit reticulocyte lysate; luciferase refolding luminescence, 3 h; inhibition, % at 5.6 µM; actives 0.91% (n = 290,000);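 active = inhibition above the screen-wide mean plus 3 SD, computed separately per campaign, cut at about 16% in these data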;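 note: 0% = DMSO wells and 100% = 60 µM geldanamycin wells; inhibitors lower the luminescence because luciferase stays unfolded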
# STAT3 blocker = inhibitors of IL-6 induced STAT3 signaling. U3A cells, IL-6 STAT3-luciferase reporter, luminescence; host cell line lacks STAT1. inhibition, % at 5.5 µM. actives 0.89% (n = 190,000). AID 862;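 active = inhibition above the mean inhibition across all screened compounds plus 3 SD, cut at about 44% in these data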;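 note: 0% = DMSO only wells and 100% = 100 µM nifuroxazide control wells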
# STAT3 act = STAT3 signaling activation | AID 871 | actives 0.91% (n = 190,000) | activation (% of control), % at 5.6 µM | U3A cells, IL-6 STAT3-luciferase reporter, luminescence; 100% = signal with IL-6 EC80 alone;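 active = activation above the screen-wide mean of compound activation plus 3 SD, cut at about 130% in these data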;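 note: 0% = background luminescence of wells with medium and substrate only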
#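 Test system: human U3A cells carrying STAT3-luciferase construct; control set: IL-6-only wells as 100% reference; timing: compound pre-incubation 1 h before IL-6, then 6 h stimulation at 37 °C; also added: IL-6 stimulus at 33 ng/mL final; evaluation: % activation versus median of IL-6-stimulated wells; detection: reporter luminescence signal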
# The depositor's hits bear a star; / = not tested or not shown; ! = not confirmed by another sample.
SMILES,STAT1 blocker,HSP90 refold inh,STAT3 blocker,STAT3 act
O=[N+]([O-])c1cccc(-c2nc(-c3ccccc3)no2)c1,-43,1,-44,140*
O=C(/C=C/c1ccccc1)CC(=O)c1ccccc1O,-15,1,16,90
Cc1ccccc1CSCC(=O)Nc1ccccc1Br,/,0,/,/
O=C(COc1ccccc1[N+](=O)[O-])N1CCCc2ccccc21,/,1,/,/
Cc1c(N=Cc2nc3ccccc3[nH]2)c(=O)n(-c2ccccc2)n1C,-10,3,-11,115
Cc1nc(NC(=O)/C=C/c2ccccc2)sc1C(=O)Nc1ccc(Cl)cc1,7,3,12,95
Cc1c(C#N)c(NC(=O)CCl)n(Cc2ccc(F)cc2)c1C,34*,3,32,76
COc1ccccc1C(=O)Nc1ccc(N2CCCCC2)cc1,-43,7,-61,151*
O=C(CSc1nnc(-c2ccco2)n1-c1ccccc1Cl)Nc1cccc(C(=O)O)c1,/,-4,/,/
N#Cc1cc2c(nc1SCC(=O)Nc1nccs1)CCCCC2,-25,20*,22,84
O=C(O)c1cn(C2CC2)c2cc(N3CCN(S(=O)(=O)c4ccc5c(c4)OCCO5)CC3)c(F)cc2c1=O,-4,3,-4,107
O=C(CSC(=S)N1CCOCC1)Nc1ccc(S(=O)(=O)Nc2ncccn2)cc1,/,-2,/,/
O=C(N1CCOCC1)N1CCN(S(=O)(=O)c2ccc(F)cc2)CC1,/,8,/,/
COc1ccc(C(=O)N=c2sc3ccccc3n2C)cc1,-46,-4,-40,134*
CC(=O)Nc1nc2cc3c(cc2s1)OCCO3,/,17*,/,/
O=C(c1cc(-c2ccc(Cl)cc2)on1)N1CCCCCC1,/,1,/,/
Cn1c(=N)n(CC(=O)c2ccc(Br)s2)c2ccccc21,-50,7,-69,167*
CCN(CC)CCNC(=O)c1ccc(CS(=O)(=O)c2ccccc2C)o1,/,-6,/,/
O=C(NC(=S)N1CCCc2ccccc21)c1ccco1,-16,2,-45,135*
Cc1ccc([N+](=O)[O-])cc1N/C=C/C(=O)c1ccco1,-12,0,-32,134*
Cc1[nH]n(-c2ccccc2)c(=O)c1C(C[N+](=O)[O-])c1ccccc1Cl (configuration not stated),-7,0,-2,109
COc1ccc2nc(NC(=O)c3cc(C)oc3C)sc2c1,-42,2,23,83
CC[n+]1c(/C=C2\C=C(C)CC(C)(C)C2)sc2ccccc21,26,-3,50*,60
CN=c1scc(-c2ccccc2F)n1/N=C/c1ccc[nH]1,97*,85*,110*,9
O=C1OC(/C(=C\Nc2cc(Cl)ccc2O)[N+](=O)[O-])c2ccccc21 (configuration not stated),-7,38*,3,103
SMILES,STAT1 blocker,HSP90 refold inh,STAT3 blocker,STAT3 act
O=C1/C(=C/N(C(=O)c2ccco2)c2ccc(Cl)cc2)Sc2ccccc21,-17,16*,5,98
Cc1cc(NC2CCCC2)n2nc(C)c(-c3ccccc3)c2n1,/,0,/,/
O=c1[nH]c2ccc(Cl)cc2c(O)c1-c1ccccc1,45*,2,83*,29
c1ccc(-c2cc(-c3nc(-c4ccccn4)no3)c3ccccc3n2)cc1,-4,2,26,81
O=C(COc1cc2oc(=O)c3c(c2cc1Cl)CCC3)NCc1ccncc1,/,-1,/,/
O=C(COc1ccc2ccccc2c1)NNC(=O)Cc1ccccc1,9,3,13,88
C#Cc1ccc([C@@H]2C=C(C(=O)O)O[C@H](OCc3ccc(CO)cc3)C2)cc1,1,16*,/,/
O=[N+]([O-])c1cccc2ccc(/C=C/c3ccc(F)cc3)nc12,-37,0,-38,135*
COc1ccc(NC(=O)c2cc([N+](=O)[O-])ccc2O)cc1,94*,81*,105*,11
COc1ccc(N=c2scc(-c3ccc(S(=O)(=O)N4CCOCC4)cc3)n2CCCO)cc1,25,-2,44*,68
Brc1ccc(Nc2nc(-c3cccnc3)cs2)cc1,-38,1,-72,165*
CCOC(=O)C1(Cc2cccc(OC)c2)CCN(CC2CC=CCC2)CC1 (configuration not stated),7,7,4,103
COC(=O)N1C(=O)[C@](c2ccsc2)(C(C)C)N1C(=O)OC,/,-4,/,/

# Compound activity from PubChem BioAssay.
